We go through 16 compounds from ChEMBL document CHEMBL1149331, “Design, synthesis, and structure-activity relationships of haloenol lactones: site-directed and isozyme-selective glutathione S-transferase inhibitors” (J Med Chem, 2004).

For assay [1], the target named is T1, Glutathione S-transferase P (Homo sapiens, UniProt P09211). In words: Inactivation of recombinant human Glutathione S-transferase P. An outline of the steps:
(§1)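 Recombinant human GSTP1-1 (E. coli-expressed, glutathione-agarose purified), 0.1 mg/mL, preincubated with haloenol lactone (0.17 mM, added in ethanol; vehicle control) in phosphate buffer pH 7.4 at 30 °C. Aliquots taken at 0, 2, 5, 12 min. Residual activity read by Habig assay: 1.0 mM GSH + 1.0 mM CDNB, 0.1 M phosphate pH 6.5, A340, corrected for nonenzymatic rate; kobs from time course.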
Target sequence in this assay (P09211 2-210 limits assumed): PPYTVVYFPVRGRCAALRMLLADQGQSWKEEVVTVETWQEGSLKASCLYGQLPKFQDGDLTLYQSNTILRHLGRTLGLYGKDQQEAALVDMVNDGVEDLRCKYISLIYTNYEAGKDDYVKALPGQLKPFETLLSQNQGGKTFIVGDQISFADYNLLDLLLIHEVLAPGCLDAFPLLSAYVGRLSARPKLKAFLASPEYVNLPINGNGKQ

In assay [2] the target is T1, Glutathione S-transferase P. The assay is described as follows: (§2) Inhibitory activity for human glutathione S-transferase-pi isozyme was determined. In short, it runs like this: as §1
Target sequence in this assay (P09211 whole entry): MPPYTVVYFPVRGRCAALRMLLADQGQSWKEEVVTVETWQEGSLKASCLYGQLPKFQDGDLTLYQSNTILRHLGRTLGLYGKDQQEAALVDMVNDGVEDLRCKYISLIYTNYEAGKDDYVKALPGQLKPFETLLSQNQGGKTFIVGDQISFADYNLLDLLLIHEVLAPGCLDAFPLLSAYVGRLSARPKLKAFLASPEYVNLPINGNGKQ
Assay [3] shares this target. The assay is described as §2. In short, it runs like this:
as §1
The source holds these as a separate data set.
Target sequence in this assay (P09211 2-210 limits assumed): as the sequence (P09211 2-210 limits assumed) above

For assay [4] the target is unchanged. In words: (§3) Inhibitory activity for human Glutathione S-transferase P was determined. In short, it runs like this: as §1
Target sequence in this assay (P09211 whole entry): as the sequence (P09211 whole entry) above
For assay [5] the target is unchanged. The assay is described as §3. In short, it runs like this:
as §1
Target sequence in this assay (P09211 2-210 limits assumed): as the sequence (P09211 2-210 limits assumed) above
This is another data set of the same source.

Molecules are shown by their SMILES. Activity calls are given as the source filed them. The calls are words filed in the database; no cut-off is given here.

Take `O=C1O/C(=C/Br)CC1CCCc1ccccc1` (stereo not given): the K obs in assay [1] is 0.0439.

Regarding `O=C1O/C(=C/Br)CC1CCCCc1ccccc1` (stereo not given), the K obs in assay [1] was 0.0366.

With `COc1ccc(/C=C/CC2C/C(=C\Br)OC2=O)cc1` (stereo not given), the K obs entry in assay [1] is “inactive”.

Consider `O=C1O/C(=C/Br)CC1Cc1ccccc1` (stereo not given), for which, in assay [1], the K obs was found to be 0.101.

Consider `O=C1O/C(=C/Br)CC1Cc1ccc2ccccc2c1` (stereo not given), for which the K obs in assay [1] amounted to 0.0499.

Turning to `CCCCCCCCCC1C/C(=C\Br)OC1=O` (stereo not given), the K obs in assay [1] came out at 0.0359.

Turning to `O=C1O/C(=C/Br)CC1C/C=C/c1ccc(C(F)(F)F)cc1` (stereo not given), in assay [1], the K obs was found to be 0.0364.

Regarding `O=C1O/C(=C/Br)CC1CC1CCCCC1` (stereo not given), in assay [1], the K obs turned out to be 0.0438.

Turning to `O=C1O/C(=C/I)CC1C/C=C/c1ccccc1` (stereo not given), the K obs in assay [1] was determined as 0.0421.

On to `CCCCCCCCC1C/C(=C\Br)OC1=O` (stereo not given), for which the K obs in assay [1] was 0.0382.

Regarding `CCCCCCC1C/C(=C\Br)OC1=O` (stereo not given), the K obs in assay [1] stood at 0.0847.

With `O=C1O/C(=C/Br)CC1CCc1ccccc1` (stereo not given), the K obs in assay [1] was 0.0632.

For the compound `CCCCCCCC1C/C(=C\Br)OC1=O` (stereo not given), the K obs in assay [1] came out at 0.0608.

As to `C/C(Br)=C1/CC(C/C=C/c2ccccc2)C(=O)O1` (stereo not given), the K obs in assay [1] was 0.0322.

One may read the Ki as the equilibrium dissociation constant of an inhibitor or competing ligand from its target. Low readings indicate a stronger hold on the target, high ones a looser hold on the target. With `O=C1O/C(=C/Br)CC1c1ccccc1` (stereo not given), the Ki in assay [2] was found to be 124 µM. This compound displayed a Kina in assay [3] of 0.097 min⁻¹. For the same compound, the K obs in assay [1] came out at 0.15.

The compound `O=C1O/C(=C/Br)CC1C/C=C/c1ccccc1` (stereo not given) returned an inhibitory constant (Ki) in assay [4] of 6.1 µM. Further, the Kina in assay [5] was 0.025 min⁻¹. The K obs in assay [1] was 0.0604.
